Screening data as filed in PubChem BioAssay.
OX1R antag-1: OX1R (HCRTR1) antagonists, primary screen, fluorescence, CHO/OX1R cells, Fluo-8 calcium, orexin A | Fluo-8 calcium fluorescence | inhibition, % at 5 µM | 330,000 compounds, 0.43% hits | Orexin/Hypocretin receptor type 1 (Homo sapiens), O43613 | AID 434989, 2010;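 active = inhibition above its plate's threshold, mean inhibition of all tested compounds on the plate plus 3 SD, cut at about 37% in these data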;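 also: 0% = orexin A challenge wells and 100% = SB-334867-A antagonist wells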
TRPML3 agonist: human TRPML3 channel agonists, primary screen, cell-based, HEK293 TRPML3-YFP, Fluo-8 calcium fluorescence, 3 µM. 220,000 compounds, 0.29% hits. 100% = the carbachol control signal. activation, % at 3 µM;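 active = activation above its plate's cutoff, the mean activation of the plate's test wells plus 3 SD, cut at about 12% in these data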;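 also: 0% = DMSO only wells and 100% = carbachol wells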
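Material: TRPML3-YFP stable HEK293 cells | Dosing: One concentration, 3 µM nominal, 0.3% DMSO | Timing: 125 s total fluorescence read per well | Technique: Fluo-8 calcium dye fluorescence, ex 470-495, em 515-575 nm | Measure: Percent activation from peak-to-basal fluorescence ratio, scaled between DMSO and carbachol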
OX1R antag-2: antagonists of human orexin 1 receptor (OX1R). Orexin/Hypocretin receptor type 1 (Homo sapiens), O43613. OX1R-expressing cells, FRET antagonist read-out. inhibition, % at 6.6 µM. 330,000 compounds, 1.8% hits. AID 485270, 2010; in the data active = inhibition mostly above about 38%, no sharp cut-off; inactive = mostly below about 40%;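 also: 0% = agonist challenge alone and 100% = reference antagonist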
GPR7 antagonist: GPR7 receptor antagonists, primary screen, cell-based, fluorescence, single concentration; AID 1861, 2009; GPR7-expressing cells, fluorescence antagonist assay; 290,000 compounds, 1.1% hits; Neuropeptides B/W receptor type 1 (Homo sapiens), P48145; inhibition, % at 4.4 µM; in the data active = inhibition above about 16%, passing the limit was not always enough;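 also: cells stimulated with the agonist NPW; 0% = agonist with vehicle and 100% = vehicle without agonist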
Target sequence (P48145 whole entry, looked up): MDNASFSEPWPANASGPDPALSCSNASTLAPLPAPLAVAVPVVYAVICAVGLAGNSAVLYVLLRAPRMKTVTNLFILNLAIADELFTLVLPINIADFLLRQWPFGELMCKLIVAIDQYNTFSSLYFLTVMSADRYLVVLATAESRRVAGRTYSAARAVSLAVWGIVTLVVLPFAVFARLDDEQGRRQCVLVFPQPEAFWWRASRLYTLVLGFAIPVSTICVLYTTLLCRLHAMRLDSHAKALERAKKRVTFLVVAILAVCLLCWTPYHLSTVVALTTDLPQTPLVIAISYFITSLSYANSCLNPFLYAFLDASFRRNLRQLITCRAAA
CHO parental Ca: ATP-evoked calcium signal inhibitors, parental CHO, primary screen, counter-screen for OX1R antagonist project, cell-based, fluorescence, Fluo-8 calcium dye; parental CHO-K1, ATP-induced calcium, Fluo-8 fluorescence; inhibition, % at 5.6 µM; 330,000 compounds, 0.63% hits; AID 463079, 2010;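 active = inhibition above that plate's mean sample inhibition plus 3 SD, cut at about 26% in these data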;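 also: 0% = ATP-challenged DMSO wells and 100% = DMSO wells without ATP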
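Material: Parental CHO cells | Reagent: ATP | Compound dosing: Single nominal dose of 5.6 µM per compound | Detection: Intracellular calcium via Fluo-8 no-wash fluorescent dye | Read-out: % inhibition of ATP-induced calcium mobilization | Benchmarks: Low control ATP plus DMSO, high control DMSO only | Replicates: Singlicate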
TRPN1 ag: zebrafish TRPN1 channel agonists, primary screen, cell-based, HEK293, calcium fluorescence; HEK293 zebrafish TRPN1-YFP, Fluo-8 calcium fluorescence; 100% = response to 87 µM carbachol; AID 1424, 2008; transient receptor potential cation channel N1 (TRPN1/NompC), Danio rerio; 220,000 compounds, 0.18% hits; activation, % at 3 µM;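 active = activation above its plate's cutoff, the mean activation of test wells on that plate plus 3 SD, cut at about 19% in these data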;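 also: 0% = DMSO alone and 100% = 87 µM carbachol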
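Material: zebrafish TRPN1-YFP in HEK293 cells; Doses: single test compound dose, 3 µM nominal, 0.3% DMSO; Timing: dye loading 1 h at 37 °C, then 30 min room temperature; Technique: intracellular calcium fluorescence with Fluo-8; Benchmarks: high carbachol 87 µM, low DMSO alone.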
GPR7 antag conf: GPR7 receptor antagonists, confirmation, cell-based, fluorescence, single concentration; shares compounds with GPR7 antagonist; GPR7-expressing cells, calcium fluorescence antagonist mode; inhibition, % at 4.4 µM; 2,400 compounds, 52% hits; AID 1952, 2009; in the data active = inhibition above about 24%;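 also: stimulated with the GPR7 agonist NPW; 0% = agonist plus vehicle and 100% = vehicle alone without agonist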
MCHR1 antagonist: MCHR1 antagonists in cells, counter-screen for GPR7 antagonist project, cell-based, fluorescence, human; shares compounds with GPR7 antagonist; MCHR1-expressing cells, fluorescence antagonist assay; inhibition, % at 4.4 µM; 2,400 compounds, 62% hits; AID 2148, 2009; in the data active = inhibition above about 22%;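 also: 0% = vehicle with agonist and 100% = vehicle without agonist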
* hit, by the source's call. An excerpt weighted towards active compounds, which were near 3.2% of everything screened.

For COc1cc(OC)cc(C(=O)N(Cc2cc3cc(C)ccc3[nH]c2=O)C(C)C)c1 the results were OX1R antag-1 1, TRPML3 agonist -1, OX1R antag-2 68, GPR7 antagonist -7, CHO parental Ca -10 and TRPN1 ag 1.
Screening CC(=O)Nc1ccc(NC(=O)CSc2nnnn2-c2ccc(F)cc2)cc1 returned OX1R antag-1 -11, OX1R antag-2 5, GPR7 antagonist 12 and CHO parental Ca 1.
For CC(C)c1ccc(NC2CCCN(C(=O)CC3CCCC3)C2)cc1 (stereo unspecified) the results were OX1R antag-1 19, OX1R antag-2 3, GPR7 antagonist 35*, CHO parental Ca -8, GPR7 antag conf 30* and MCHR1 antagonist 27*.
Cc1cccc(N2CCN(CC(=O)Nc3nccs3)CC2)c1C was read as OX1R antag-1 -25, TRPML3 agonist 1, OX1R antag-2 30, GPR7 antagonist 36*, CHO parental Ca -24, TRPN1 ag 0, GPR7 antag conf 34* and MCHR1 antagonist 36*.
`O=C(N/N=C/c1c[nH]c2ccccc12)c1cc(Cl)ccc1O` gave OX1R antag-1 -6, OX1R antag-2 22, GPR7 antagonist 36*, CHO parental Ca 2, GPR7 antag conf 10 and MCHR1 antagonist 27*.
For CC(C)(CO)NCc1c(OCc2ccc(Cl)cc2)ccc2ccccc12 the results were OX1R antag-1 -8, OX1R antag-2 4, GPR7 antagonist 32*, CHO parental Ca 1, GPR7 antag conf 27* and MCHR1 antagonist 15.
`CC(C)CCN1CCN(Cc2cccc3nonc23)CC1CCO` (stereo unspecified) gave OX1R antag-1 -25, TRPML3 agonist 0, OX1R antag-2 33, GPR7 antagonist 24*, CHO parental Ca -15, TRPN1 ag -1, GPR7 antag conf -2 and MCHR1 antagonist -2.
`CCOC(=O)c1c(C)n(-c2ccc(F)cc2)c2ccc(O)cc12` gave OX1R antag-1 -12, OX1R antag-2 1, GPR7 antagonist 72*, CHO parental Ca -21, GPR7 antag conf -4 and MCHR1 antagonist -14.
`CCOc1ccccc1-c1c2cc(O)c(=O)cc-2oc2cc(O)c(O)cc12` gave TRPML3 agonist 8, GPR7 antagonist -10 and TRPN1 ag 4.
For COc1ccc(OC)c(NC(=O)COC(=O)CN2C(=O)NC3(CCCC3)C2=O)c1 the results were OX1R antag-1 -20, OX1R antag-2 4 and CHO parental Ca -1.
For CCCCc1nc2cc(C(=O)NCCc3c(C)n[nH]c3C)ccc2o1 the results were OX1R antag-1 -32, OX1R antag-2 15, GPR7 antagonist 3 and CHO parental Ca -14.
`O=C(Nc1ccccc1)c1ccc2c(c1)CCN2S(=O)(=O)c1ccccc1` gave OX1R antag-1 -10, OX1R antag-2 7, GPR7 antagonist -2 and CHO parental Ca -5.
For O=[N+]([O-])c1cccc(-c2nc3ccccc3s/c2=N/O)c1 the results were OX1R antag-1 12, TRPML3 agonist 0, OX1R antag-2 24, GPR7 antagonist 31, CHO parental Ca -1, TRPN1 ag -2, GPR7 antag conf 45* and MCHR1 antagonist 40*.
